Laboratory results: ChEMBL document CHEMBL1154945, “Decahydroisoquinoline derivatives as novel non-peptidic, potent and subtype-selective somatostatin sst(3) receptor antagonists” (Bioorg Med Chem Lett, 2010)

Legend:
[1] = Apparent terminal half life in mouse plasma at 1 mg/kg, iv; format: ADME, organism-based; parameters: dose 1 mg/kg, route intravenous
Outline: (§1)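 Unlabelled drug dosed intravenously at 1 mg/kg to mice and rats; plasma analysed by LC–MS (LOQ 0.4 ng/ml); apparent terminal half-life computed from plasma levels.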

[2] = molecular target: Somatostatin receptor type 1 (Rattus norvegicus, UniProt P28646); test: Displacement of [125I]SRIF-14 from rat cortex membrane SST1 receptor
V79 = test: Genotoxicity against chinese hamster V79 cells by micronucleus test; format: toxicity, cell-based, Cricetulus griseus
[3] = molecular target: Somatostatin receptor type 5 (Homo sapiens, UniProt P35346); test: Binding affinity to human SST5 receptor
D(2) dopamine receptor = D(2) dopamine receptor (Homo sapiens, UniProt P14416); test: Binding affinity to dopamine D2 receptor
[4] = Ratio of drug level in brain to plasma in mouse at 3 mg/kg, po after 1 hr by LC-MS based method; format: ADME, organism-based; parameters: dose 3 mg/kg, route oral; settings: brain and plasma
Outline: (§2)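 Mice and rats dosed orally at 3 mg/kg with unlabelled drug; plasma and brain sampled 1 h after dosing and analysed by LC–MS (LOQ 0.4 ng/ml plasma, 2 ng/g brain); brain/plasma ratio calculated.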

[5] = molecular target: Somatostatin receptor type 2 (Rattus norvegicus, UniProt P30680); test: Displacement of [125I]SRIF-14 from rat cortex membrane SST2 receptor
[6] = Oral bioavailability in mouse at 3 mg/kg; format: ADME, organism-based; settings: in vivo
Outline: (§3)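 Unlabelled drug given orally (3 mg/kg) and intravenously (1 mg/kg) to mice and rats; plasma quantified by LC–MS (LOQ 0.4 ng/ml); absolute bioavailability estimated from the two routes.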

Homo sapiens [7] = species: Homo sapiens; test: Selectivity for human SST3 over human SST2
[8] = molecular target: T1, Alpha-1A adrenergic receptor (Homo sapiens, UniProt P35348); test: Binding affinity to Alpha-1A adrenergic receptor
T1 sequence (P35348 whole entry): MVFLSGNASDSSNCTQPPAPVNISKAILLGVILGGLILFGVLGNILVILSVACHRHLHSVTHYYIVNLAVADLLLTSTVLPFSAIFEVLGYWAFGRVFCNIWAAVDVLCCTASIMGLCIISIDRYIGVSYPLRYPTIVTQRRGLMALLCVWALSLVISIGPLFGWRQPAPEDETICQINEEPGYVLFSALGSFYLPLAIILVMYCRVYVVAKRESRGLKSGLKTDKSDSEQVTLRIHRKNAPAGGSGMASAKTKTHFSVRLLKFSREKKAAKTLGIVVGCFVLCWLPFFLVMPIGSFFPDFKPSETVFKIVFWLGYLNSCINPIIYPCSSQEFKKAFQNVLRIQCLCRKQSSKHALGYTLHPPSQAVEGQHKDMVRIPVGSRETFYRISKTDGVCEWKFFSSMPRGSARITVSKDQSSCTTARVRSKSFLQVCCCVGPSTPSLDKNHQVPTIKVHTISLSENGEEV

[9] = Oral bioavailability in rat at 3 mg/kg; format: ADME, organism-based; settings: in vivo; outline: as §3
Homo sapiens [10] = species: Homo sapiens; test: Selectivity for human SST3 over human SST1
[11] = molecular target: T2, Somatostatin receptor type 3 (Homo sapiens, UniProt P32745); test: Antagonist activity at human recombinant SST3 receptor expressed in CHO cells assessed as inhibition of SRIF14-induced cAMP accumulation; format: functional, cell-based
Outline: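 cAMP-based functional assay with human recombinant sst3 receptors expressed in CHO cells; test agent's antagonism of SRIF-14 response measured, pKB derived; n = 6.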

[12] = molecular target: Somatostatin receptor type 3 (Mus musculus, UniProt P30935); test: Displacement of [125I]SRIF-28 from mouse recombinant SST3 receptor
Outline: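 Radioligand binding on recombinant mouse sst3 receptors with 125I-SRIF28 as tracer; pKD reported, n = 3.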

[13] = molecular target: T2, Somatostatin receptor type 3; test: Binding affinity to human SST3 receptor
[14] = Inhibition of CYP450; format: ADME
Outline: (§4)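 Inhibition of the five principal human cytochrome P450 isoenzymes screened by a microplate-based, direct fluorometric assay.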

Homo sapiens [15] = species: Homo sapiens; test: Selectivity for human SST3 over human SST5
Cytochrome P450 2D6 = Cytochrome P450 2D6 (Homo sapiens, UniProt P10635); test: Inhibition of CYP2D6; format: ADME; outline: as §4
[16] = molecular target: Somatostatin receptor type 2 (Homo sapiens, UniProt P30874); test: Binding affinity to human SST2 receptor
[17] = molecular target: T3, 5-hydroxytryptamine receptor 2C (Homo sapiens, UniProt P28335); test: Binding affinity to 5HT2C receptor
T3 sequence (P28335 whole entry): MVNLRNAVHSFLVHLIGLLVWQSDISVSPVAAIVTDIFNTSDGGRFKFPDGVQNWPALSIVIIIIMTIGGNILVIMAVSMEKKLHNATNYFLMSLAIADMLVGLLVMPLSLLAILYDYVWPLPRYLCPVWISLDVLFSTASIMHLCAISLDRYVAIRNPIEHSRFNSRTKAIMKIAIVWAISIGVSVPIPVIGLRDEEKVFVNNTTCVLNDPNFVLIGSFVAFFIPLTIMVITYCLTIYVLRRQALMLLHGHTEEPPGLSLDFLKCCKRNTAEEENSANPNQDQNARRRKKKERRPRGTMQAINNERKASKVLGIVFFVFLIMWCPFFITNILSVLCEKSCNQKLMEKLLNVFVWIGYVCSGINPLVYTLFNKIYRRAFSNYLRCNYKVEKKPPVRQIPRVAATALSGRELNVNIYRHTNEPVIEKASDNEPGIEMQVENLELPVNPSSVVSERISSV

[18] = molecular target: Somatostatin receptor type 4 (Homo sapiens, UniProt P31391); test: Binding affinity to human SST4 receptor
[19] = molecular target: Somatostatin receptor type 1 (Homo sapiens, UniProt P30872); test: Binding affinity to human SST1 receptor
[20] = Ratio of drug level in brain to plasma in rat at 3 mg/kg, po after 1 hr by LC-MS based method; format: ADME, organism-based; parameters: dose 3 mg/kg, route oral; settings: brain and plasma; outline: as §2
Homo sapiens [21] = species: Homo sapiens; test: Selectivity for human SST3 over human SST4
[22] = Apparent terminal half life in rat plasma at 1 mg/kg, iv; format: ADME, organism-based; parameters: dose 1 mg/kg, route intravenous; outline: as §1

T2 sequence (P32745 whole entry): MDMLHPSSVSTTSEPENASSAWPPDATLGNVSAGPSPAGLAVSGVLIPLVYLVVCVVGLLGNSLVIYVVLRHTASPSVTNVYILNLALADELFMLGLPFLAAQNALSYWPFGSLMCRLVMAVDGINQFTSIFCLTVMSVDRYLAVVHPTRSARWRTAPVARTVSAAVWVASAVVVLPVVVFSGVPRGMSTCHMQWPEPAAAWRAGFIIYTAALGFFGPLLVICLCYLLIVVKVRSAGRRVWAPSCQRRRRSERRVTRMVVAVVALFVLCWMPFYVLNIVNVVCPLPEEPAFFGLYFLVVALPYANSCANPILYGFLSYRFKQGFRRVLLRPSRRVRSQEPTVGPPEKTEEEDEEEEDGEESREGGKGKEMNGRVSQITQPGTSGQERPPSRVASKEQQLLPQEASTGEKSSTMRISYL
D(2) dopamine receptor, sequence (P14416 whole entry): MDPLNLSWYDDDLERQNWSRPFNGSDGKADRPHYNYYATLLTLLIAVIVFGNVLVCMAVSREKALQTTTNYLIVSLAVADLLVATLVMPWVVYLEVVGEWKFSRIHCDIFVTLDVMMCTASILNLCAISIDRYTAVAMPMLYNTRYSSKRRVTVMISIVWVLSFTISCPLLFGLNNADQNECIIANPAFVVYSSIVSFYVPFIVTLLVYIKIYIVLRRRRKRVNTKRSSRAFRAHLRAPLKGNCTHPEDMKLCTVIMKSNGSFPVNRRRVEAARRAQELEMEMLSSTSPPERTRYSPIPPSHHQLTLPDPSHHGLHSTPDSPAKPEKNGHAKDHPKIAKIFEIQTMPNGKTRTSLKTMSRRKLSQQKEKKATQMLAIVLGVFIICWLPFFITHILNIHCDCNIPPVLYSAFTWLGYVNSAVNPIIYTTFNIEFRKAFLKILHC
Somatostatin receptor type 4, sequence (P31391 whole entry): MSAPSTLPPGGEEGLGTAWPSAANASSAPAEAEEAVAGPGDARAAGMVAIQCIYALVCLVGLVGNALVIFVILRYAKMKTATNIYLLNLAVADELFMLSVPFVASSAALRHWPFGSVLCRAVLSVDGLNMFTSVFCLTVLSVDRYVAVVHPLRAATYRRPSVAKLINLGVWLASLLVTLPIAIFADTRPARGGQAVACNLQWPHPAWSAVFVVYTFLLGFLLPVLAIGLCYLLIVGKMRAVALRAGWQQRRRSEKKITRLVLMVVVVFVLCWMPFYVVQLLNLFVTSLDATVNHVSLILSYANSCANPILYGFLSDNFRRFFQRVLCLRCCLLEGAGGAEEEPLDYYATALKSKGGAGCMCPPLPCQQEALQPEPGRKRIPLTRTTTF
Somatostatin receptor type 2 (Homo sapiens, UniProt P30874), sequence (P30874 whole entry): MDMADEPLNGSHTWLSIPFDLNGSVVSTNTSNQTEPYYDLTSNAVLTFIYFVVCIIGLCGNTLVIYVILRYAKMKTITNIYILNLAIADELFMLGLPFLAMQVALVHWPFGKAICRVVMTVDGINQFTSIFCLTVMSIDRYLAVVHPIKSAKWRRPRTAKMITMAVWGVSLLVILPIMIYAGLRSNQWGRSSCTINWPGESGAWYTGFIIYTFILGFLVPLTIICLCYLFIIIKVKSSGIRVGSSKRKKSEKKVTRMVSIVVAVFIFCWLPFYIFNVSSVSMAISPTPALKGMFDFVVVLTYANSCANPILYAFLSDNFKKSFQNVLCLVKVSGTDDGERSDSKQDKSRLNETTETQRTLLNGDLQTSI
Somatostatin receptor type 3 (Mus musculus, UniProt P30935), sequence (P30935 whole entry): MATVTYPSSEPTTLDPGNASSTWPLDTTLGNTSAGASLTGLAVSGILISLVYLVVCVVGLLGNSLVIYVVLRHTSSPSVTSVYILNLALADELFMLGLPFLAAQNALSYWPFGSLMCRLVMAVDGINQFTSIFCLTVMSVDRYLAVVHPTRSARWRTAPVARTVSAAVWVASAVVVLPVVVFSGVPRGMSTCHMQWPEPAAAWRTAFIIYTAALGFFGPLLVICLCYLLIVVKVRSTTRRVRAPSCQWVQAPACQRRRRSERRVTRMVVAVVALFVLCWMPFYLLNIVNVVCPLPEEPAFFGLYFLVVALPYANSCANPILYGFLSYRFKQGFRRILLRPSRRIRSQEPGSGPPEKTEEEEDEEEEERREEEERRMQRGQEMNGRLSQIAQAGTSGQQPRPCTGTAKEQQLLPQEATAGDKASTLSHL
Somatostatin receptor type 1 (Homo sapiens, UniProt P30872), sequence (P30872 whole entry): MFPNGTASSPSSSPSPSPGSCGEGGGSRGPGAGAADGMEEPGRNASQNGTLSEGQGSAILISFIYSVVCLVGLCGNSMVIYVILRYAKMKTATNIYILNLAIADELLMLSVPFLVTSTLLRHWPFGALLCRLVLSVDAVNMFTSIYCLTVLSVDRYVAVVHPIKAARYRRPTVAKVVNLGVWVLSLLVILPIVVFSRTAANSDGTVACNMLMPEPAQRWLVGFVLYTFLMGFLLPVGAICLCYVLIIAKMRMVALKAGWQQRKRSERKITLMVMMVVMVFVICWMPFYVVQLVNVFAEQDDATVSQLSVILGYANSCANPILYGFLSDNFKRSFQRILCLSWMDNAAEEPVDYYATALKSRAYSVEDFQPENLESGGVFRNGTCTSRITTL
Somatostatin receptor type 1 (Rattus norvegicus, UniProt P28646), sequence (P28646 whole entry): as the sequence (P30872 whole entry) above, with S8P, S11T, P16S, S20G, G25V, G26C, A32S, A45S, T385A, T389S counted along it
Somatostatin receptor type 2 (Rattus norvegicus, UniProt P30680), sequence (P30680 whole entry): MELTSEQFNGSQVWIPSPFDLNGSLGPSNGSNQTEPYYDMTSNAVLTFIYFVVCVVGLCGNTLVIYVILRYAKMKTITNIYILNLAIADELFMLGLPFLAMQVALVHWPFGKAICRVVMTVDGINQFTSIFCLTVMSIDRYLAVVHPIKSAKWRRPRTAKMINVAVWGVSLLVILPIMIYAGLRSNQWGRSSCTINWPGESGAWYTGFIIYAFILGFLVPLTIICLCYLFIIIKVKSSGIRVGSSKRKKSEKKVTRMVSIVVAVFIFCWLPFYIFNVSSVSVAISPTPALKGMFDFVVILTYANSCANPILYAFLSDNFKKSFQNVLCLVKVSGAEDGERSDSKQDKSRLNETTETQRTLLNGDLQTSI
Somatostatin receptor type 5, sequence (P35346 whole entry): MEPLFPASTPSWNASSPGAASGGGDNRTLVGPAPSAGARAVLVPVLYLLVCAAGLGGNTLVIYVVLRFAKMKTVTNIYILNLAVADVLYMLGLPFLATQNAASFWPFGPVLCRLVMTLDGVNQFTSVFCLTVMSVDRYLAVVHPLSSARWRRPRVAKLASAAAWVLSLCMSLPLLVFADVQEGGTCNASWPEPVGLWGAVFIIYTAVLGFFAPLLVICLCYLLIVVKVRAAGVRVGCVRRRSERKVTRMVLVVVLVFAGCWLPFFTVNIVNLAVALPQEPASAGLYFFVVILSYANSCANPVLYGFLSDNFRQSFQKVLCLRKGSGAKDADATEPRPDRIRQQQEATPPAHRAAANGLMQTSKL
Cytochrome P450 2D6, sequence (P10635 whole entry): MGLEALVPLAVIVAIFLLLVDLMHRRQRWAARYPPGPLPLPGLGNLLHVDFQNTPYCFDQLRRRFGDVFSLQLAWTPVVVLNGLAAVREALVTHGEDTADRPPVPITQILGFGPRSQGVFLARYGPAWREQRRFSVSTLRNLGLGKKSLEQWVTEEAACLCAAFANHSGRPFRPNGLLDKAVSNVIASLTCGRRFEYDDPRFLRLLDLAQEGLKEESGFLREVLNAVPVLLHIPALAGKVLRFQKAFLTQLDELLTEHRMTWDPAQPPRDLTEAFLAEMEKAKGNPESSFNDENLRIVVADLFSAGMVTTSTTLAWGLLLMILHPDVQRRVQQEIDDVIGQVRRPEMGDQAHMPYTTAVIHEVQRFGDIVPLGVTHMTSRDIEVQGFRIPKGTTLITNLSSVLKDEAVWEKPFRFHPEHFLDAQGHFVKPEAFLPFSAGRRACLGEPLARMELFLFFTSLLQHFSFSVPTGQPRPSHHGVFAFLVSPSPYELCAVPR

Compound: COc1ccc(C[C@H](C)CN2C[C@@H]3CCCC[C@@H]3[C@H](C(=O)N3CCN(c4ccc(F)c(F)c4)CC3)C2)cn1.O=C(O)/C=C/C(=O)O
- half-life [1]: 1.5 h
- Kd [2]: 589 nM
- Activity (V79): Non-toxic
- Kd [3]: 1120 nM
- Kd (D(2) dopamine receptor): 741 nM
- Kp at 1 h [4]: 2.4
- Kd [5]: 115 nM
- bioavailability [6]: 15%
- Ratio (Homo sapiens [7]): > 150
- Kd [8]: 692 nM
- bioavailability [9]: 21%
- Ratio (Homo sapiens [10]): > 100
- pKb [11]: 7.88
- Kd [12]: 4.9 nM
- Kd [13]: 7.08 nM
- IC50 [14]: > 10000 nM
- Ratio (Homo sapiens [15]): > 150
- IC50 (Cytochrome P450 2D6): 6500 nM
- Kd [16]: 4570 nM
- Kd [17]: 427 nM
- Kd [18]: 148 nM
- Kd [19]: 2040 nM
- Kp at 1 h [20]: 0.4
- Ratio (Homo sapiens [21]): 21
- half-life [22]: 5.6 h
